Test results published in ChEMBL document CHEMBL1139887, “Glycosides from the stem bark of Fraxinus sieboldiana” (J Nat Prod, 2007).
One block for each molecule: values may come before it.

Experiments:
Liver microsomes = assay: Antioxidant activity in rat liver microsomes assessed as inhibition of ferrous-cystine-induced lipid peroxidation after 15 mins; type: functional, Microsome
In short: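 Microsomes from rat liver suspended in 100 mM Tris-HCl pH 7.4. Then 50 µM FeSO4 added and a further 15 min at 37 °C. Stopped with 20% TCA and spun. Supernatant heated with 0.67% TBA 10 min, read at 532 nm. Tested over several concentrations.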

[1] = Cytotoxicity against human Bel7402 cells; type: cell-based; conditions: Bel-7402
A549 = assay: Cytotoxicity against human A549 cells; type: cell-based
[2] = Cytotoxicity against human BGC823 cells; type: cell-based; conditions: BGC-823
[3] = tested on: Peritoneal macrophage cell; assay: Inhibition of LPS-induced TNFalpha secretion in C57BL/6J mouse peritoneal macrophages at 10 uM after 24 hrs; type: functional
In short: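 Macrophages from male C57BL6J mice, harvested 4 days after i.p. thioglycollate. Cells adhered 2 h, then 24 h at 37 °C with compound (10^-5 M final), LPS 1 µg/mL and 5% FCS. Supernatant put on L929 cells with actinomycin D 0.5 µg/mL for 20 h, then MTT 4 h, A570. Triplicate wells. Inhibition = (L−S)/(L−B)×100. Indomethacin reference.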

HCT-8 = assay: Cytotoxicity against human HCT8 cells; type: cell-based
A2780 = assay: Cytotoxicity against human A2780 cells; type: cell-based
[4] = tested on: Peritoneal macrophage cell; assay: Inhibition of LPS-induced TNFalpha secretion in C57BL/6J mouse peritoneal macrophages after 24 hrs; type: functional, cell-based

SMILES: COc1cc(O[C@@H]2O[C@H](CO)[C@@H](O)[C@H](O)[C@H]2O)cc(OC)c1O[C@@H]1O[C@H](CO)[C@@H](O)[C@H](O)[C@H]1O
IC50 (Liver microsomes): > 10 µM | IC50 [1]: > 5 µM | IC50 (A549): > 5 µM | IC50 [2]: > 5 µM | inhibition at 10 µM [3]: 25.2% | IC50 (HCT-8): > 5 µM | IC50 (A2780): > 5 µM

SMILES: COc1cc([C@@H](O)[C@@H](O)CO)cc(OC)c1O[C@@H]1O[C@H](CO)[C@@H](O)[C@H](O)[C@H]1O
IC50 (Liver microsomes): > 10 µM | IC50 [1]: > 5 µM | IC50 (A549): > 5 µM | IC50 [2]: > 5 µM | inhibition at 10 µM [3]: 26.6% | IC50 (HCT-8): > 5 µM | IC50 (A2780): > 5 µM

SMILES: COc1cc(C(=O)OC[C@H]2O[C@@H](Oc3cc4ccc(=O)oc4cc3O)[C@H](O)[C@@H](O)[C@@H]2O)ccc1O[C@@H]1O[C@H](CO)[C@@H](O)[C@H](O)[C@H]1O
IC50 (Liver microsomes): > 10 µM | IC50 [1]: > 5 µM | IC50 (A549): > 5 µM | IC50 [2]: > 5 µM | inhibition at 10 µM [3]: 30.8% | IC50 (HCT-8): > 5 µM | IC50 (A2780): > 5 µM

SMILES: CC1=C[C@@H](C2=C(C)CC[C@H](O[C@@H]3O[C@H](CO)[C@@H](O)[C@H](O)[C@H]3O)C2(C)C)[C@@H](/C=C(/C)C(=O)O)OC1 [FRAXINUACIDOSIDE]
IC50 (Liver microsomes): > 10 µM | IC50 [1]: > 5 µM | IC50 (A549): > 5 µM | IC50 [2]: > 5 µM | IC50 (HCT-8): > 5 µM | IC50 (A2780): > 5 µM

SMILES: COc1ccc2c(c1)c(CC(=O)O)c(C)n2C(=O)c1ccc(Cl)cc1 [INDOMETHACIN]
inhibition at 10 µM [3]: 33.2%

SMILES: O=C(/C=C/c1ccc(O)c(O)c1)OC[C@H]1O[C@H]2OC[C@H](c3ccc(O)c(O)c3)O[C@@H]2[C@@H](O)[C@@H]1O [PLANTASIOSIDE]
IC50 (HCT-8): 3.4 µM

Now from value to molecule, other results behind:

IC50 (Liver microsomes): > 10 µM
SMILES: COc1cc(O[C@@H]2O[C@H](CO)[C@@H](O)[C@H](O)[C@H]2O)ccc1O[C@@H]1O[C@H](CO)[C@@H](O)[C@H](O)[C@H]1O
IC50 [1]: > 5 µM | IC50 (A549): > 5 µM | IC50 [2]: > 5 µM | inhibition at 10 µM [3]: 16.3% | IC50 (HCT-8): > 5 µM | IC50 (A2780): > 5 µM

IC50 (Liver microsomes): > 10 µM
SMILES: COc1cc([C@@H](O)[C@H](O)CO)cc(OC)c1O[C@@H]1O[C@H](CO)[C@@H](O)[C@H](O)[C@H]1O
IC50 [1]: > 5 µM | IC50 (A549): > 5 µM | IC50 [2]: > 5 µM | inhibition at 10 µM [3]: 27.5% | IC50 (HCT-8): > 5 µM | IC50 (A2780): > 5 µM

IC50 (Liver microsomes): > 10 µM
SMILES: COc1cc(CCO[C@@H]2O[C@H](CO[C@@H]3OC[C@](O)(CO)[C@H]3O)[C@@H](O)[C@H](O)[C@H]2O)ccc1O
IC50 [4]: 1.6 µM | IC50 [1]: > 5 µM | IC50 (A549): > 5 µM | IC50 [2]: > 5 µM | inhibition at 10 µM [3]: 44.3% | IC50 (HCT-8): > 5 µM | IC50 (A2780): > 5 µM

IC50 (Liver microsomes): > 10 µM
SMILES: COc1cc([C@H](O)[C@@H](O)CO)cc(OC)c1O[C@@H]1O[C@H](CO)[C@@H](O)[C@H](O)[C@H]1O
IC50 [1]: > 5 µM | IC50 (A549): > 5 µM | IC50 [2]: > 5 µM | inhibition at 10 µM [3]: 28.2% | IC50 (HCT-8): > 5 µM | IC50 (A2780): > 5 µM

IC50 (Liver microsomes): 0.9 µM
SMILES: OC[C@@]1(O)CO[C@@H](OC[C@H]2O[C@@H](OCCc3ccc(O)c(O)c3)[C@H](O)[C@@H](O)[C@@H]2O)[C@@H]1O
IC50 [1]: > 5 µM | IC50 (A549): > 5 µM | IC50 [2]: > 5 µM | inhibition at 10 µM [3]: 28.8% | IC50 (HCT-8): > 5 µM | IC50 (A2780): > 5 µM
